The source made the active and inactive calls. The rule behind the calls is not given here.
Assays:
[1] = biological target: T1, Sucrase-isomaltase, intestinal (Rattus norvegicus, UniProt P23739); test: Inhibition of rat intestinal isomaltase
Outline: (§1)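 Crude enzyme from rat intestinal acetone powder in 0.1 M K3PO4 buffer (5 mM EDTA, pH 7). Substrates: maltose 25 mM (maltase), sucrose 100 mM (sucrase), isomaltose 25 mM (isomaltase). Sample added in DMSO. Incubated 30 min, then stopped with 2 M Tris-HCl. Released glucose measured by glucose oxidase. IC50 read graphically from percent inhibition versus log concentration.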

[2] = biological target: T2, Pancreatic alpha-amylase (Sus scrofa) (UniProt P00690); test: Inhibition of pig pancreas alpha amylase
T2 sequence (whole entry): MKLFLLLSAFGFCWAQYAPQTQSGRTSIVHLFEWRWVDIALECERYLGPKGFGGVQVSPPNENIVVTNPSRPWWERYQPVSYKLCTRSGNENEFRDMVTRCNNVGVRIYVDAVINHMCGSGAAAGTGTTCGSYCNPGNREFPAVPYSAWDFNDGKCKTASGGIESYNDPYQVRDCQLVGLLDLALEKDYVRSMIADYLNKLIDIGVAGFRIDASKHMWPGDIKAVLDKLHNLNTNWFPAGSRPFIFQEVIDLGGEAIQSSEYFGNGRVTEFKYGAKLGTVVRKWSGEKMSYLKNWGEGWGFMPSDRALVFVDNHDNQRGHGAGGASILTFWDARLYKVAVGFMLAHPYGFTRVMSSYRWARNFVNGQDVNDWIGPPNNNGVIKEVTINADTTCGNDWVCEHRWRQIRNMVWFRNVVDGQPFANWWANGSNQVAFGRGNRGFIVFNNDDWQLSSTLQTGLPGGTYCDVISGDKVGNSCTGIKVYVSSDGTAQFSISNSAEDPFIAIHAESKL

[3] = biological target: T1, Sucrase-isomaltase, intestinal; test: Inhibition of rat intestinal sucrase; outline: as §1

T1 sequence (P23739 1-1013 limits assumed): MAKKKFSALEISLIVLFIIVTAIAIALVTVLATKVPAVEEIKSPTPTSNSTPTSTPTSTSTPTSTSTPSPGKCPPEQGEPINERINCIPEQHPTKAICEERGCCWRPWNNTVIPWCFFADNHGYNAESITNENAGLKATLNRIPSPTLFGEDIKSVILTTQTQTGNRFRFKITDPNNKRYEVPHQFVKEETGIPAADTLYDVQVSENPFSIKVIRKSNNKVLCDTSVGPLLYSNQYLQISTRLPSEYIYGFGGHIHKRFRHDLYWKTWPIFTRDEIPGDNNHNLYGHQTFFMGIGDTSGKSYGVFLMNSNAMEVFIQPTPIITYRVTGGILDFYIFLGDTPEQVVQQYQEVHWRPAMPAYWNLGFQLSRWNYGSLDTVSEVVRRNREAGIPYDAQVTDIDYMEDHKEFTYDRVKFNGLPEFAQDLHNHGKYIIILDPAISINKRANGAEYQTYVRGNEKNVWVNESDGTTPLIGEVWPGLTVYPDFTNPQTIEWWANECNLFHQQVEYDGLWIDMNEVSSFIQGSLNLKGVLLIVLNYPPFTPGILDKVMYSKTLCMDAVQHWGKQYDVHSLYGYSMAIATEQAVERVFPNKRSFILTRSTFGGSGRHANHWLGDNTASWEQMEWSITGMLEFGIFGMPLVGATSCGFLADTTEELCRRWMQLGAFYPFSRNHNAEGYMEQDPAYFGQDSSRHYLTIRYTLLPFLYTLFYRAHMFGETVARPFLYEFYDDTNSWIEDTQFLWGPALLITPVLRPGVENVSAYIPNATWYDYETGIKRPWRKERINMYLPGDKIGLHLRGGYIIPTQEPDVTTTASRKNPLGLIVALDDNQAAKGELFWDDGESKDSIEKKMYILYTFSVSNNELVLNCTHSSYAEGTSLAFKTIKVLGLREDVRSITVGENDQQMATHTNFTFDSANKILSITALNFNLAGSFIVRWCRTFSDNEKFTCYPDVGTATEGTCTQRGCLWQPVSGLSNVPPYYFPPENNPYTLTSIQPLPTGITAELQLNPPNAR
T1 sequence (P23739 1014-1841 limits assumed): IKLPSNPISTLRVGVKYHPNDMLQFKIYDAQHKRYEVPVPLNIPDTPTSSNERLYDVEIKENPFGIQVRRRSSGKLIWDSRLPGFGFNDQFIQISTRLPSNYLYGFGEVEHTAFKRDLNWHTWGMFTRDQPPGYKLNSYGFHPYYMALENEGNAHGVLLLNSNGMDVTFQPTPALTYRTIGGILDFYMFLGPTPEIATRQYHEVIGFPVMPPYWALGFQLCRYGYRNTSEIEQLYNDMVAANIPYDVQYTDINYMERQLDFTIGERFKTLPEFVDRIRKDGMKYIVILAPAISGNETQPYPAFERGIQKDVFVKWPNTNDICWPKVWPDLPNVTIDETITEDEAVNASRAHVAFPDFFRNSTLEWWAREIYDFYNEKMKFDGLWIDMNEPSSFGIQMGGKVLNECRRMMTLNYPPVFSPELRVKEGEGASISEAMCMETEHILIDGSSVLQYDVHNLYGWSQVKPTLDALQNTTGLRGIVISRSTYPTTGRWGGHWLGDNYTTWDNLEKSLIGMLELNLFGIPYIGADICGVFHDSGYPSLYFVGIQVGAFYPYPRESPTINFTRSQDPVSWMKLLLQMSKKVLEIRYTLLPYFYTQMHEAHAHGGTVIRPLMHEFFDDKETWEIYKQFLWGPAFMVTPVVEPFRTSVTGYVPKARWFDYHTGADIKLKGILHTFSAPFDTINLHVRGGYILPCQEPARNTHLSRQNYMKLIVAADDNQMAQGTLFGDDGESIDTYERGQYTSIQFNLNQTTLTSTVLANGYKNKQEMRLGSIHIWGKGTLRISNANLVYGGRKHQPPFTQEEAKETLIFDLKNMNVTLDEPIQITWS

IC50 [1] [µM]	Ki [1] [µM]	Activity [2]	IC50 [3] [µM]	Ki [3] [µM]	SMILES
0.099	0.42	inactive	0.186	0.052	[O-][S+]1CC(O)C(O)C(O)CC(O)CC(O)C(O)C(O)C(O)C1 (stereo not drawn)
4.48	4.2	–	1.37	0.42	O=S(=O)([O-])O[C@@H]([C@H](O)[C@H](O)[C@@H](O)CO)[C@H](O)C[S+]1C[C@@H](O)[C@H](O)[C@H]1CO (stereo partly drawn) [KOTALANOL]
1.77	1.1	–	2.51	0.2	O=S(=O)([O-])O[C@@H](CO)[C@H](O)C[S@+]1C[C@@H](O)[C@H](O)[C@H]1CO [SALACINOL]

From ChEMBL document CHEMBL1157509, “Alpha-glucosidase inhibitor from Kothala-himbutu (Salacia reticulata WIGHT)” (J Nat Prod, 2008)
